In ChEMBL document CHEMBL1132447, “Structure-activity relationships and molecular modeling analysis of flavonoids binding to the benzodiazepine site of the rat brain GABA(A) receptor complex” (J Med Chem, 1999):
pKi: −log10 of the molar value.

Legend:
[1] = molecular target: GABA-A receptor; anion channel; assay: In vitro affinity against Benzodiazepine receptor binding to rat cortical membranes (using [3H]- flumazenil as radioligand).
Method in brief: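 Male Wistar rat (~200 g) cerebral cortex membranes, washed in Tris-citrate 50 mM pH 7.1, 2 mg original tissue/mL. Filtered, then scintillation counting. Duplicates.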

[2] = molecular target: GABA-A receptor; anion channel (Rattus norvegicus) (UniProt O09028+P15431+P18506+P18508+P19969+P20236+P23574+P23576+P28471+P28473+P30191+P62813+P63079+P63138+Q91ZM7+Q9ES14); assay: Ratio of Ki value without GABA and Ki value in the presence of GABA.; format: protein-complex assay

SMILES | pKi [1] | GABA ratio [2]
O=c1cc(-c2ccccc2)oc2cc(O)ccc12 [7-HYDROXYFLAVONE] | 5.38 | 1.14
O=c1cc(-c2ccc(O)cc2)oc2cc(O)cc(O)c12 [APIGENIN] | 6.11 | 1.03
O=c1cc(-c2ccccc2)oc2ccc(Br)cc12 [6-BROMOFLAVONE] | 7.15 | 1.8
O=c1cc(-c2ccccc2)oc2cc(O)cc(O)c12 [CHRYSIN] | 6.04 | 0.9
COc1ccc2oc(-c3ccccc3)cc(=O)c2c1 [6-METHOXYFLAVONE] | 6.24 | 1.51
O=c1cc(-c2ccccc2)oc2ccc(O)cc12 [6-HYDROXYFLAVONE] | 6.40 | 1.06
O=c1cc(-c2ccc([N+](=O)[O-])cc2)oc2ccc([N+](=O)[O-])cc12 | 4.77 | –
Cc1ccc2oc(-c3cccc([N+](=O)[O-])c3)cc(=O)c2c1 | 8.25 | 0.72
CCc1c(C(=O)OC)ncc2[nH]c3cc(OC)c(OC)cc3c12 | 8.12 | 0.57
Cc1ccc2oc(-c3ccccc3)cc(=O)c2c1 [6-METHYLFLAVONE] | 6.90 | 0.98
Cc1ccc2sc(-c3ccccc3)cc(=O)c2c1 | 6.51 | 1.35
Cc1ccc2oc(-c3ccccc3[N+](=O)[O-])cc(=O)c2c1 | 6.00 | 1.49
O=c1cc(-c2cccc([N+](=O)[O-])c2)oc2ccc([N+](=O)[O-])cc12 | – | 1.3
Cc1cccc(-c2cc(=O)c3cc(C)ccc3o2)c1 | 7.54 | 1.63
Cc1ccc2sc(-c3cccc([N+](=O)[O-])c3)cc(=O)c2c1 | 7.48 | 1.51
O=c1c(Br)c(-c2ccccc2)oc2ccccc12 | < 4.12 | –
Cc1ccc2oc(-c3ccc([N+](=O)[O-])cc3)cc(=O)c2c1 | 5.14 | –
O=c1cc(-c2ccccc2)oc2ccccc12 [FLAVONE] | 5.38 | 1.05
O=c1cc(-c2ccccc2)oc2ccc3ccccc3c12 [BETA-NAPHTHOFLAVONE] | 5.83 | 1.28
Cc1ccc2oc(-c3cccc([N+](=O)[O-])c3)cc(=O)c2c1[N+](=O)[O-] | 8.72 | 1.41
O=c1cc(-c2cccc([N+](=O)[O-])c2)oc2ccc(Br)cc12 | – | 1.4
O=c1cc(-c2ccccc2)oc2cccc(O)c12 [5-HYDROXYFLAVONE] | 5.72 | 1.03
